Laboratory results published in ChEMBL document CHEMBL1153602, “Photochemical electrocyclisation of 3-vinylindoles to pyrido[2,3-a]-, pyrido[4,3-a]- and thieno[2,3-a]-carbazoles: design, synthesis, DNA binding and antitumor cell cytotoxicity” (2009).
Active and inactive are the calls of the source. The rule behind the calls is not given here.

Assays:
HT-29 [1] = experiment: Growth inhibition of human HT-29 cells by MTS assay; type: functional
Method in brief: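 HT-29 cells, 3×10^3 per well, were seeded 24 h before treatment with compound at 1 nM–100 µM, run as 3 series of duplicate or triplicate points. After 72 h at 37 °C, MTS tetrazolium was added for 2 h and absorbance read at 492 nm. GC50 is the concentration halving cell number versus untreated control wells.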

Nucleic Acid [2] = experiment: Binding affinity to pBS 117bp DNA by DnaseI footprinting assay; type: nucleic-acid assay
Method in brief: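 Ligand and fragment were pre-incubated 15 min at 37 °C, then digested with DNase I at 0.001 unit/ml in 20 mM NaCl, 2 mM MgCl2, 2 mM MnCl2, pH 7.3. Products were resolved on a denaturing 8% polyacrylamide/8 M urea gel, with a G-track marker.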

HT-29 [3] = experiment: Cell cycle arrest in human HT-29 cells assessed as accumulation at G2/M phase after 24 hrs using PI staining by flow cytometry; type: functional, cell-based
Method in brief: (§1)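 HT-29 cells, 3×10^5 per sample in exponential growth, were exposed to graded drug concentrations for 24 h. Cells were then trypsinised, fixed in 70% ethanol and stained 30 min in the dark with propidium iodide (50 µg/ml) plus RNase (100 µg/ml). DNA content was measured by flow cytometry, quantifying cell-cycle phases and the sub-G1 fraction.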

Nucleic Acid [4] = experiment: Binding affinity to poly(dA).poly(dT) duplex DNA assessed as change in thermal melting temperature at compound to DNA ratio of 0.1 by UV-vis spectroscopy; type: nucleic-acid assay
Calf thymus DNA [5] = experiment: Binding affinity to calf thymus DNA assessed as positive dichroic signal at phosphate/drug ratio of 1.2 by circular dichroism spectra; type: nucleic-acid assay; details: Bos taurus
Method in brief: (§2)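 Circular dichroism of drug at […] in 1 ml of 1 mM sodium cacodylate, pH 7.0, with or without CT-DNA at 10–200 µM. Phosphate/compound ratio ran from 0.4 to 8. The induced CD signal in the ligand absorption region was recorded.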

Calf thymus DNA [6] = experiment: Binding affinity to calf thymus DNA assessed as change in melting temperature at a compound to DNA molar ratio of 0.1 by UV-vis spectroscopy; type: nucleic-acid assay; details: Bos taurus
Method in brief: (§3)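 UV absorbance of DNA at 260 nm recorded every minute from 20 to 100 °C, ramping 1 °C/min in a thermostated quartz cell. Tm is taken as the midpoint of the hyperchromic transition. ΔTm = Tm(DNA+drug) − Tm(DNA alone). Calf-thymus DNA or poly(dAdT)2 was used at DNA/drug ratios from 0.1 to 1.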

Nucleic Acid [7] = experiment: Binding affinity to poly(dA).poly(dT) duplex DNA assessed as change in thermal melting temperature at compound to DNA ratio of 1 by UV-vis spectroscopy; type: nucleic-acid assay
Calf thymus DNA [8] = experiment: Binding affinity to calf thymus DNA assessed as change in melting temperature at a compound to DNA molar ratio of 1 by UV-vis spectroscopy; type: nucleic-acid assay; details: Bos taurus; method in brief: as §3
Nucleic Acid [9] = experiment: Binding affinity to poly(dA).poly(dT) duplex DNA assessed as change in thermal melting temperature at compound to DNA ratio of 0.5 by UV-vis spectroscopy; type: nucleic-acid assay
Calf thymus DNA [10] = experiment: Binding affinity to calf thymus DNA assessed as change in melting temperature at a compound to DNA molar ratio of 0.5 by UV-vis spectroscopy; type: nucleic-acid assay; details: Bos taurus; method in brief: as §3
Calf thymus DNA [11] = experiment: Binding affinity to calf thymus DNA assessed as change in melting temperature at a compound to DNA molar ratio of 0.25 by UV-vis spectroscopy; type: nucleic-acid assay; details: Bos taurus; method in brief: as §3
Nucleic Acid [12] = experiment: Binding affinity to poly(dA).poly(dT) duplex DNA assessed as change in thermal melting temperature at compound to DNA ratio of 0.25 by UV-vis spectroscopy; type: nucleic-acid assay
Calf thymus DNA [13] = experiment: Binding affinity to calf thymus DNA assessed as quenching constant up 80 uM by fluorescence spectroscopy; type: nucleic-acid assay; details: Bos taurus
Method in brief: (§4)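 Drug at a fixed 20 µM in 1 ml BPE buffer in a 10 mm quartz cuvette, titrated with CT-DNA at 10–200 µM base pairs. Excitation was set at each compound's own wavelength (276–319 nm). Constants came from Stern–Volmer plots of F0/F against CT-DNA concentration, with the slope taken as Ksv.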

Calf thymus DNA [14] = experiment: Binding affinity to calf thymus DNA assessed as negative dichroic signal at phosphate/drug ratio by circular dichroism spectra; type: nucleic-acid assay; details: Bos taurus; method in brief: as §2
Calf thymus DNA [15] = experiment: Binding affinity to calf thymus DNA assessed as positive dichroic signal at phosphate/drug ratio by circular dichroism spectra; type: nucleic-acid assay; details: Bos taurus; method in brief: as §2
HT-29 [16] = experiment: Cell cycle arrest in human HT-29 cells assessed as accumulation at S phase after 24 hrs using PI staining by flow cytometry; type: functional, cell-based; method in brief: as §1
Calf thymus DNA [17] = experiment: Binding affinity to calf thymus DNA assessed as quenching constant by fluorescence spectroscopy; type: nucleic-acid assay; details: Bos taurus; method in brief: as §4
Calf thymus DNA [18] = experiment: Binding affinity to calf thymus DNA assessed as positive dichroic signal at phosphate/drug ratio of 4.8 by circular dichroism spectra; type: nucleic-acid assay; details: Bos taurus; method in brief: as §2

Row | SMILES | GI50 (HT-29 [1]) [µM] | Activity (Nucleic Acid [2]) | Activity (HT-29 [3]) | ΔTm (Nucleic Acid [4]) [°C] | Activity (Calf thymus DNA [5]) | ΔTm (Calf thymus DNA [6]) [°C] | ΔTm (Nucleic Acid [7]) [°C] | ΔTm (Calf thymus DNA [8]) [°C] | ΔTm (Nucleic Acid [9]) [°C] | ΔTm (Calf thymus DNA [10]) [°C] | ΔTm (Calf thymus DNA [11]) [°C] | ΔTm (Nucleic Acid [12]) [°C] | KSV (Calf thymus DNA [13]) [×10⁴ /M] | Activity (Calf thymus DNA [14]) | Activity (Calf thymus DNA [15]) | Activity (HT-29 [16]) | KSV (Calf thymus DNA [17]) [×10³ /M] | Activity (Calf thymus DNA [18])
1 | CN(C)CCNC(=O)c1cc2c3cccc(Cl)c3[nH]c2c2ncccc12 | 14 | Active | Active | 2.8 | Active | 1.1 | 8.8 | 7.9 | 13.6 | 5.1 | 1.5 | 6.2 |  |  |  |  |  | 
2 | CN(C)CCCNC(=O)c1cc2c3ccccc3[nH]c2c2sccc12 | 10.8 | Active |  | 5.9 |  | 0 | 20.9 | 5.8 | 16.4 | 4.4 | 1.5 | 11.9 | 2.65 |  |  |  |  | 
3 | CN(C)CCNC(=O)c1cc2c3cc(Cl)ccc3[nH]c2c2ccncc12 | 1.08 | Active |  | 11.6 |  | 5.3 | 29.6 | 15.1 | 24.7 | 11.2 | 7.9 | 18.9 |  | Active | Active | Active | 6.72 | 
4 | CN(C)CCCNC(=O)c1cc2c3cccc(Cl)c3[nH]c2c2ncccc12 | 4.49 | Active | Active | 9.7 |  | 2.6 | 29.8 | 13.8 | 23.6 | 10.4 | 5 | 17.6 |  |  |  |  |  | Active
